# Rows were chosen to be rich in hits. Some 2.3% of all compounds tested hit in one or more screens of this group.
# TRPC6 activator = mouse TRPC6 channel activators, primary screen, cell-based, HEK293, membrane potential dye; Short transient receptor potential channel 6 (Mus musculus), Q61143; 0.13% of 310,000 active; AID 2550, 2010; B-score at 10 µM; HEK293-TRPC6 membrane potential dye fluorescence; hits give high values;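 active = B-score of the integrated fluorescence ratio above library mean plus 3 SD, and starting fluorescence ratio within library mean plus 5 SD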;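 also: higher score means more depolarization so channel activation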
# TRPC6 inh = mouse TRPC6 channel inhibitors, primary screen, cell-based, HEK293, membrane potential dye | 1.1% of 310,000 active | Short transient receptor potential channel 6 (Mus musculus), Q61143 | ACh-evoked depolarization; hits give low values | B-score at 10 µM;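 active = B-score under library mean minus 3 SD, initial fluorescence not abnormally high, positive integrated signal ratio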;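 also: B-score derived from integrated fluorescence ratio over the kinetic read; more negative B-score means stronger inhibition of depolarization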
# TRPC4 potent = positive allosteric modulators of TRPC4, primary screen, cell-based, mouse TRPC4beta, HEK293 mu-opioid, Fluo-4 calcium | 0.42% of 310,000 active | Short transient receptor potential channel 4 (Mus musculus), Q9QUQ5 | DAMGO EC20, Fluo-4 Ca2+ flux; hits give high values | B-score at 10 µM;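 active = B-score of calcium response area above 5 SD of library B-scores, with initial fluorescence ratio within 5 SD of library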;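 also: B-score of integrated fluorescence ratio over time as area under calcium response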
# Target sequence (Q9QUQ5 whole entry, looked up): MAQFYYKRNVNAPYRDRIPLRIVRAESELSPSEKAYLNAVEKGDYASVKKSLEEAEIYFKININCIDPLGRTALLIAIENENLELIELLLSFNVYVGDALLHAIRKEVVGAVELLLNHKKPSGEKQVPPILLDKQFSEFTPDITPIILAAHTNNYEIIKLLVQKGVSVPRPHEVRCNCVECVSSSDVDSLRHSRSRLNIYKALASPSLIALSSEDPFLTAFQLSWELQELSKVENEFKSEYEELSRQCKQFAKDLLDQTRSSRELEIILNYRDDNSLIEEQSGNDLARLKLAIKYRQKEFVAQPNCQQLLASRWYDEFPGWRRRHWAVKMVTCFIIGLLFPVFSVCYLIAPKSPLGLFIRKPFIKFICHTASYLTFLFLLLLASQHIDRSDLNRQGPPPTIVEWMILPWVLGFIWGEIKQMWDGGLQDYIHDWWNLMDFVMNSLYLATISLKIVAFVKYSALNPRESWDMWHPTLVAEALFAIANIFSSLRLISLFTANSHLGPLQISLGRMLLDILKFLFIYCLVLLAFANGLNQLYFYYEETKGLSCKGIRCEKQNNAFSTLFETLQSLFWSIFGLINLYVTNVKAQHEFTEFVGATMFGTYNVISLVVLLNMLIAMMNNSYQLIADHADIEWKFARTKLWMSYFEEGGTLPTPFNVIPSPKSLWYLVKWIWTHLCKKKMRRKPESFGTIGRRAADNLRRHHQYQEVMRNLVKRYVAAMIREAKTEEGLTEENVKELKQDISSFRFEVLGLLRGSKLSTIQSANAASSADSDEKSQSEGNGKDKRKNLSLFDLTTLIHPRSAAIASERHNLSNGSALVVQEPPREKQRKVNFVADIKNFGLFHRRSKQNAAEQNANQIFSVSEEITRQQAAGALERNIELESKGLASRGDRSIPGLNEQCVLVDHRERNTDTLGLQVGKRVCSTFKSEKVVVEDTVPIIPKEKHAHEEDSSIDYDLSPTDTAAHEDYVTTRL
# TRPC4 act = activators of mouse TRPC4 channel, primary screen, Fluo4 calcium, HEK293 TRPC4beta/mu-opioid cells; Fluo4 calcium fluorescence; hits give high values; B-score at 10 µM; 0.49% of 310,000 active; AID 2237, 2010;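 active = B-score above 5 SD of library B-scores, and initial fluorescence ratio not above library mean plus 5 SD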;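 also: positive B-score marks a calcium rise read as TRPC4 activation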
#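 Test system: HEK293 cells stably co-expressing mouse TRPC4beta and mu-opioid receptor | Schedule: Fluo4 dye loading 45 min at room temperature, 110 s recording | Measured by: Kinetic Fluo4 calcium fluorescence, 5 s baseline at 1 Hz | Evaluation: B score of integrated ratio | Controls: Buffer (low) and maximal DAMGO (high)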
# TRPC4 inh = inhibitors of mouse TRPC4 channel, primary screen, Fluo4 calcium, HEK293 TRPC4beta/mu-opioid cells. DAMGO-evoked Fluo4 calcium flux; hits give low values. B-score at 10 µM. 0.39% of 300,000 active;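 active = B-score over 3 SD under the library average, no early fluorescence shift, positive overall ratio signal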
#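 Material: HEK293 cells with stable TRPC4beta plus mu-opioid receptor expression / Probe or stimulus: DAMGO in two steps, submaximal then maximal / Compound: single concentration per test compound / Technique: kinetic Fluo4 fluorescence imaging of calcium influx / Read-out: per-well B score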
# TRPC4 sel inh 2 = second check of whether TRPC6 inhibitors also affect mouse TRPC4; AID 2776; inhibition, % at 10 µM; shares compounds with TRPC6 inh; HEK293 TRPC4/MOR, membrane potential dye fluorescence; channel activated by saturating DAMGO dose; 42% of 920 active;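 active = compounds whose fluorescence signal differed from control wells by over 3 SD, either direction, in both duplicate plates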
# TRPC4 spec = mouse TRPC4 modulation by TRPC6 hits, confirmation, selectivity assay for TRPC6 inhibitor project, cell-based, HEK293 TRPC4/mu-opioid, membrane potential dye. shares compounds with TRPC6 inh. 61% of 920 active. activity change, negative = inhibition, % at 10 µM. membrane potential fluorescence. AID 2777, 2010;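 active = rise or fall in signal beyond 3 SD of buffer-only wells in both replicate plates, either sign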;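 also: integrated kinetic ratio of fluorescence range over baseline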
# HEK293 MPD ctr 2-1 = nonspecific membrane potential effects, parental HEK293, confirmation, counter-screen for TRPC6 inhibitor project, cell-based, second counter screen. shares compounds with TRPC6 inh. parental HEK293 membrane potential dye fluorescence; maximal acetylcholine challenge after compound addition. signal change vs control, % at 10 µM. 31% of 920 active;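 active = membrane potential signal moving either way by over 3 SD of the maximum-effect control, in both duplicate plates, meaning non-specific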
# HEK293 MPD ctr-1 = membrane potential modulation in parental HEK293, confirmation, counter-screen for TRPC6 inhibitor project, cell-based | shares compounds with TRPC6 inh | parental HEK293 membrane potential dye fluorescence | membrane potential signal change, % at 10 µM | 60% of 920 active;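 active = membrane potential signal shifting up or down by more than 3 SD of buffer-only wells, on both duplicate plates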
# HEK293 MPD ctr-2 = parental HEK293 membrane potential modulation, confirmation, counter-screen for TRPC6 modulator project, cell-based. 51% of 2,400 active. membrane potential signal change, % at 10 µM. AID 488924, 2010. membrane potential dye fluorescence. shares compounds with TRPC6 inh;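 active = membrane potential signal moves up or down beyond 5 SD from buffer-only wells, on both duplicate plates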
# HEK293 MPD ctr 2-2 = second check of TRPC6 modulator effects in parental HEK293 cells; shares compounds with TRPC6 inh; membrane potential dye fluorescence; after compound, maximal acetylcholine stimulation; inhibition, % at 10 µM; 14% of 2,400 active; AID 488926;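 active = membrane potential signal drops by more than 5 SD from the mean control signal, in both duplicate plates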;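 also: plate controls were acetylcholine ECmax control wells for no effect and buffer only wells for full effect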
# TRPC4 ctr mod = TRPC4 modulation by TRPC6 hit compounds, confirmation, selectivity assay for TRPC6 modulator project, cell-based, HEK293 TRPC4/mu-opioid, membrane potential dye, mouse; percent change from control (negative = decrease, positive = increase), % at 10 µM; shares compounds with TRPC6 inh; membrane potential fluorescence; AID 488927, 2010; 69% of 2,400 active;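 active = membrane potential signal moved up or down beyond 5 SD of buffer control wells, in both duplicate plates, actives on both sides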;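 also: plate controls were assay buffer wells for no effect and DAMGO maximal-effect wells for full effect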
# TRPC4/MOR inh 2 = mouse TRPC4 off-target activity of TRPC6 modulators, second screen | shares compounds with TRPC6 inh | HEK293 TRPC4/mu-opioid, membrane potential dye fluorescence; stimulated with maximal-effect DAMGO | inhibition, % at 10 µM | 55% of 2,400 active;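 active = drop in membrane potential signal beyond 5 SD of the control wells in both duplicate plates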;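 also: TRPC4 counter screen for TRPC6 hits run under conditions tuned for TRPC6 not TRPC4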
# TRPC6 inh conf = mouse TRPC6 channel inhibitors, confirmation, HEK293 cells, membrane potential dye, duplicate | inhibition, % at 10 µM | ACh-evoked depolarization | AID 488960, 2010 | shares compounds with TRPC6 inh | 43% of 3,300 active;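 active = fluorescence ratio falls more than 5 SD below the full-stimulation control mean, in both duplicate runs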;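 also: integrated fluorescence ratio of peak minus minimum over baseline after agonist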
# TRPC6 act conf = mouse TRPC6 channel activators, confirmation, HEK293 cells, membrane potential dye, duplicate | 11% of 2,800 active | shares compounds with TRPC6 inh | HEK293-TRPC6 membrane potential dye fluorescence, FDSS | AID 488961, 2010 | activation, % at 10 µM;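 active = ratio signal rise beyond 5 SD above unstimulated control wells' mean, seen in both duplicate runs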;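 also: plate controls were buffer EC0 wells for no effect and acetylcholine ECmax response for full effect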
# Active calls of the source: *; i = inactive; . = no result given; + = active, no number.
SMILES,TRPC6 activator,TRPC6 inh,TRPC4 potent,TRPC4 act,TRPC4 inh,HEK293 MPD ctr-2,HEK293 MPD ctr 2-2,TRPC4 ctr mod,TRPC4/MOR inh 2,TRPC6 inh conf,TRPC6 act conf,others
O=C(C[n+]1cc(-c2ccc(F)cc2)n2c1CCC2)N1c2ccccc2Sc2ccccc21,i,-7.9*,i,i,i,i,i,i,i,70%*,i,
O=c1[nH]ncc(N2CCCC2)c1Cl,i,i,i,i,i,.,.,.,.,.,.,
CCCCNC(=O)CCC(=O)Nc1ccc2nc(N3CCCCC3)cc(C)c2c1,i,i,i,i,i,.,.,.,.,.,.,
Cc1cc(C)cc(N(C(=O)c2snc(C(N)=O)c2N)C(C(=O)NCC2CCCO2)c2ccc(C)o2)c1 (stereo not given),i,-5.4*,i,i,i,i,i,18%*,40%*,i,.,
COc1ccc(C2C(C#N)=C(N)N(c3sc4c(c3C#N)CCCC4)C3=C2C(=O)CC(C)(C)C3)cc1OC (stereo not given),i,i,i,i,i,.,.,.,.,.,.,
COc1ccccc1CNCC(=O)Nc1ccc(C(F)(F)F)cc1,i,-5.2*,i,i,i,i,i,i,42%*,i,i,
CCN(CC)c1ccc(-c2sc(Nc3ccccc3)n[n+]2-c2ccc(F)cc2)cc1,19*,i,i,i,i,+,i,204%*,i,i,226%*,
Cc1csc(CNC(=O)c2ccc(OC3CCN(CCc4ccccc4)CC3)cc2)n1,i,i,i,i,i,.,.,.,.,.,.,
O=C(N/N=C/c1cccs1)C1COc2ccccc2O1 (stereo not given),i,i,i,i,i,.,.,.,.,.,.,
CCn1cc(Cl)c(C(=O)Nc2nc3ccccc3n2CCN2CCCCC2)n1,i,-8.7*,i,i,i,-270%*,74%*,-42%*,66%*,60%*,i,
CN(C(=O)CCCN1CCCC1=O)C1CCCN(Cc2ccccc2F)C1 (stereo not given),i,-5.1*,i,i,i,i,i,i,i,i,i,
O=C(CN1C(=O)c2ccccc2S1(=O)=O)NCCSCc1c(F)cccc1Cl,i,i,i,i,i,.,.,.,.,.,.,
COc1ccccc1Cn1c(C)nc2ccccc21,i,i,i,i,i,.,.,.,.,.,.,
CN(C)CCc1cc2c(c3c1ccc1ccccc13)OCO2,i,-5.2*,i,i,i,i,i,-10%*,47%*,i,i,
CCOc1ccc(Br)cc1/C=N/O,16*,-5.9*,i,i,-6*,124%*,i,22%*,i,58%*,132%*,
CC(C)(C)NC(=O)C(c1ccc(F)cc1)N(Cc1ccco1)C(=O)CCC(=O)Nc1ccccn1 (stereo not given),i,-6*,i,i,i,354%*,i,78%*,i,i,.,
CCCc1cc(-c2[nH]ncc2-c2ccc3c(c2)OCCCO3)c(O)cc1O,i,-8*,i,i,i,.,.,.,.,63%*,i,TRPC4 sel inh 2=i;TRPC4 spec=i;HEK293 MPD ctr 2-1=208%*;HEK293 MPD ctr-1=i
CCCC(=O)NC(c1ccc2c(c1)OCO2)c1cc(Cl)c2cccnc2c1O (stereo not given),i,-5.8*,i,i,i,118%*,i,i,i,i,i,
Cc1ccc(N=Nc2c(N)n[nH]c2N)cc1,i,i,i,i,i,.,.,.,.,.,.,
CCN(CC)C(=O)C1CCN(C(=O)c2oc3ccc(C)cc3c2C)CC1,i,i,i,i,i,.,.,.,.,.,.,
C=CCNC(=S)N1CCN(c2ccccc2Cl)CC1,i,i,i,i,i,.,.,.,.,.,.,
Cc1ccc(C23CC4CC(CC(C(=O)NC(C)C(N)=O)(C4)C2)C3)cc1 (stereo not given),i,i,i,i,i,.,.,.,.,.,.,
CCCCCOc1ccc(C(=O)CCC(=O)Nc2ccc(NC(C)=O)cc2)cc1,i,i,i,i,i,.,.,.,.,.,.,
COc1ccc(Cn2c(C)nnc2-c2cnn(C)c2N)cc1,i,i,i,i,i,.,.,.,.,.,.,
